# In ChEMBL document CHEMBL4699593, “Identification of 2,4-Disubstituted Imidazopyridines as Hemozoin Formation Inhibitors with Fast-Killing Kinetics and In Vivo Efficacy in the Plasmodium falciparum NSG Mouse Model” (J Med Chem, 2020):
# Tests used:
# Plasmodium falciparum [1] = test: Antiplasmodial activity against multidrug-sensitive asexual blood stage Plasmodium falciparum NF54 strain assessed as reduction in parasite growth after 72 hrs by NBT reagent based LDH assay; assay type: functional, organism-based; details: NF54, 72 h
# Plasmodium falciparum [2] = test: Antiplasmodial activity against multidrug-resistant asexual blood stage Plasmodium falciparum K1 strain assessed as reduction in parasite growth after 72 hrs by NBT reagent based LDH assay; assay type: functional, organism-based; details: K1, 72 h
# Procedure, shortened: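 Asexual blood-stage K1 (multidrug-resistant) parasites were read out by the parasite lactate dehydrogenase (pLDH) assay. […] Most individual values varied less than 2× (maximum 3×).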
# [3] = Aqueous solubility of compound in phosphate buffer saline at pH 6.5 incubated for 20 hrs under shaking condition by shake-flask method based HPLC-DAD analysis; assay type: physicochemical; details: phosphate buffered saline
# Procedure, shortened: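 Equilibrium aqueous solubility was measured at pH 6.5 using a miniaturized shake-flask method.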
# CHO = test: Cytotoxicity against CHO cells assessed as reduction in cell viability by MTT assay; assay type: cell-based, Cricetulus griseus; details: chinese hamster
# Procedure, shortened: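 Cytotoxicity was measured in Chinese hamster ovary (CHO) cells and reported as CC50. The selectivity index is CC50 divided by NF54 IC50.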
# [4] = Cmax in Balb/C mouse at 2 mg/kg, iv by LC-MS/MS analysis; assay type: ADME, organism-based; design: route intravenous, dose 2 mg/kg; details: in vivo
# Procedure, shortened: (§1)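 Healthy Balb/c mice dosed i.v. or orally. Parameters come from non-compartmental analysis of compound concentration over time. […] Clearance is blood clearance (CL_b).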
# [5] = Cmax in Balb/C mouse at 10 mg/kg, po by LC-MS/MS analysis; assay type: ADME, organism-based; design: route oral, dose 10 mg/kg; details: in vivo; procedure, shortened: as §1
# [6] = Tmax in Balb/C mouse at 10 mg/kg, po by LC-MS/MS analysis; assay type: ADME, organism-based; details: in vivo
# Procedure, shortened: (§2)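 Healthy Balb/c mice were given the compound i.v. or orally. Parameters come from non-compartmental analysis: AUC from 0 h to t_last, blood clearance, volume at steady state, terminal half-life, Tmax. Oral bioavailability F is derived from the i.v. and p.o. data.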
# [7] = Terminal half life in Balb/C mouse at 2 mg/kg, iv by LC-MS/MS analysis; assay type: ADME, organism-based; details: in vivo, read-out: beta t1/2 (converted); procedure, shortened: as §2
# [8] = Terminal half life in Balb/C mouse at 10 mg/kg, po by LC-MS/MS analysis; assay type: ADME, organism-based; details: in vivo, read-out: beta t1/2 (converted); procedure, shortened: as §2
# [9] = Clearance in Balb/C mouse blood at 2 mg/kg, iv by LC-MS/MS analysis; assay type: ADME, organism-based; details: whole blood; procedure, shortened: as §1
# [10] = Volume of distribution at steady state in Balb/C mouse at 2 mg/kg, iv by LC-MS/MS analysis; assay type: ADME, organism-based; details: in vivo, read-out: Vdss; procedure, shortened: as §2
# [11] = AUC (0 to t) in Balb/C mouse at 2 mg/kg, iv by LC-MS/MS analysis; assay type: ADME, organism-based; design: dose 2 mg/kg; details: in vivo; procedure, shortened: as §1
# [12] = AUC (0 to t) in Balb/C mouse at 10 mg/kg, po by LC-MS/MS analysis; assay type: ADME, organism-based; design: dose 10 mg/kg; details: in vivo; procedure, shortened: as §1
# [13] = Oral bioavailability in Balb/C mouse at 10 mg/kg by LC-MS/MS analysis; assay type: ADME, organism-based; details: in vivo; procedure, shortened: as §2
# [14] = Ratio of unbound average drug concentration in Balb/c mouse at 10 mg/kg, po measured at 24 hrs to IC50 for antiplasmodial activity against multidrug-sensitive Plasmodium falciparum NF54 asexual blood stage assessed as reduction in parasite growth after 72 hrs by LDH assay; assay type: organism-based; details: in vivo
# [15] = Dissociation constant, pKa of compound; assay type: physicochemical
# [16] = Apparent intrinsic clearance in mouse liver microsomes at 0.1 uM in presence of NADPH by LC-MS/MS analysis; assay type: ADME, Microsome
# Procedure, shortened: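 Compound was incubated with mouse liver microsomes for 30 min. Apparent intrinsic clearance (CL_int,app) is reported in μL/min/mg.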
# [17] = Selectivity index, ratio of CC50 for cytotoxicity against CHO cells assessed as reduction in cell viability to IC50 for antiplasmodial activity against multidrug-sensitive Plasmodium falciparum NF54 assessed as reduction in parasite growth; assay type: toxicity, cell-based; details: hamster, read-out: Ratio CC50/IC50
# [18] = AUC in Balb/c mouse administered orally; assay type: ADME; details: in vivo, po; procedure, shortened: as §1
# [19] = target: Voltage-gated inwardly rectifying potassium channel KCNH2 (Homo sapiens, UniProt Q12809); test: Inhibition of human ERG by patch clamp method
# Hemozoin = test: Inhibition of beta-hematin formation assessed as reduction in hemozoin formation incubated for 5 hrs by NP40 detergent-mediated assay
# Procedure, shortened: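 Synthetic hemozoin (β-hematin) formation is driven by the detergent Nonidet P-40. Pyridine is then added to detect unreacted hematin. IC50 is derived from this read-out.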
# [20] = Tmax in Balb/C mouse at 5 mg/kg, po by LC-MS/MS analysis; assay type: ADME, organism-based; details: in vivo; procedure, shortened: as §2
# [21] = Cmax in Balb/C mouse at 5 mg/kg, po by LC-MS/MS analysis; assay type: ADME, organism-based; design: route oral, dose 5 mg/kg; details: in vivo; procedure, shortened: as §1
# [22] = Terminal half life in Balb/C mouse at 5 mg/kg, po by LC-MS/MS analysis; assay type: ADME, organism-based; details: in vivo, read-out: beta t1/2 (converted); procedure, shortened: as §2
# [23] = AUC (0 to t) in Balb/C mouse at 5 mg/kg, po by LC-MS/MS analysis; assay type: ADME, organism-based; design: dose 5 mg/kg; details: in vivo; procedure, shortened: as §1
# [24] = Oral bioavailability in Balb/C mouse at 5 mg/kg by LC-MS/MS analysis; assay type: ADME, organism-based; details: in vivo; procedure, shortened: as §2
# [25] = Ratio of unbound average drug concentration in Balb/c mouse at 5 mg/kg, po measured at 24 hrs to IC50 for antiplasmodial activity against multidrug-sensitive Plasmodium falciparum NF54 asexual blood stage assessed as reduction in parasite growth after 72 hrs by LDH assay; assay type: organism-based; details: in vivo
# Sequence of Voltage-gated inwardly rectifying potassium channel KCNH2 (Q12809 whole entry): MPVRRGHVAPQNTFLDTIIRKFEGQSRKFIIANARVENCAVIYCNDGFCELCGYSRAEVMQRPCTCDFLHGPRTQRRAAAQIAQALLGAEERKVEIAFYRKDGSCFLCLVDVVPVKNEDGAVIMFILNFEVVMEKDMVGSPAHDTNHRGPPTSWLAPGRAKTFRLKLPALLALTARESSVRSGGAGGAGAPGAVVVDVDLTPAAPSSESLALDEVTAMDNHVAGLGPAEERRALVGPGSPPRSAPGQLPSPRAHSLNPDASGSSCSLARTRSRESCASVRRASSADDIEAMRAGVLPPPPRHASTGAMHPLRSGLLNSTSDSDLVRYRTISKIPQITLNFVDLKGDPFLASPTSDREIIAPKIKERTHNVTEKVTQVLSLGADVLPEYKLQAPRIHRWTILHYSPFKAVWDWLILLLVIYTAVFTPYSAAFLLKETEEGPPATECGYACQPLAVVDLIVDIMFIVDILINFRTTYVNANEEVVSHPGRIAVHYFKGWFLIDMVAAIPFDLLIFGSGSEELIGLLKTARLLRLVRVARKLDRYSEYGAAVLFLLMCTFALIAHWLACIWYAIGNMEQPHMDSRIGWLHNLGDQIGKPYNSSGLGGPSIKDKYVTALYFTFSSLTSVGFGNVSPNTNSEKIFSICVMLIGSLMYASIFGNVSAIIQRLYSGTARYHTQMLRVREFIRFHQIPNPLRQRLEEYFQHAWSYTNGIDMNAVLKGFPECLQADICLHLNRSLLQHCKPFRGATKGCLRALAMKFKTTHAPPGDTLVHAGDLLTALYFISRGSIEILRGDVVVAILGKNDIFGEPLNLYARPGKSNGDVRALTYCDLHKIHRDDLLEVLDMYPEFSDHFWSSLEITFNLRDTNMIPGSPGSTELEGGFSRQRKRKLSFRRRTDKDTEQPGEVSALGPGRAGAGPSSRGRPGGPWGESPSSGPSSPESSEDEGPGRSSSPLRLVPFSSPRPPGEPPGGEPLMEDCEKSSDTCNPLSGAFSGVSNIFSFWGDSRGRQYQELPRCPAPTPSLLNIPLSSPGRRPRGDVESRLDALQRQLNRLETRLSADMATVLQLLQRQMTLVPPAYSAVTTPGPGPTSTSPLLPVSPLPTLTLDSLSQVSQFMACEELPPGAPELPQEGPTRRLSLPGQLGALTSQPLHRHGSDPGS
smiles,measurement,setting,value
CN1CCN(CC2CCN(c3cncc4[nH]c(-c5cc(F)cc(F)c5)nc34)CC2)CC1,IC50,Plasmodium falciparum [1],130 nM
same,IC50,Plasmodium falciparum [2],330 nM
same,solubility thermodynamic at 20 h,[3],125 µM
same,CC50,CHO,46000 nM
same,Cmax,[4],100 nM
same,Cmax,[5],400 nM
same,Tmax,[6],3.5 h
same,half-life,[7],6.9 h
same,half-life,[8],4.9 h
same,clearance,[9],71.8 mL/min/kg
same,Vd,[10],51 L/kg
same,AUCt,[11],0.967 µM·h
same,AUCt,[12],3.57 µM·h
same,bioavailability,[13],73%
same,Ratio,[14],0.3
Fc1cc(F)cc(-c2nc3c(N4CCC(N5CCOCC5)CC4)nccc3[nH]2)c1,pKa,[15],7.4
CN1CCC(N2CCCN(c3nccc4[nH]c(-c5ccc(F)c(F)c5)nc34)CC2)CC1,IC50,Plasmodium falciparum [1],35 nM
same,IC50,Plasmodium falciparum [2],220 nM
same,solubility thermodynamic at 20 h,[3],200 µM
same,CC50,CHO,17000 nM
same,CLH,[16],> 200 µL/min/mg
same,selectivity ratio,[17],490
CS(=O)(=O)c1ccc(-c2cnc(N)c(-c3ccc(C(F)(F)F)nc3)c2)cc1 [MMV-048],AUC,[18],465 µM·h
Cc1cc2[nH]c(-c3cc(F)cc(F)c3)nc2c(N2CCC(CN3CCN(C)CC3)CC2)n1,IC50,Plasmodium falciparum [1],12 nM
same,IC50,Plasmodium falciparum [2],21 nM
same,solubility thermodynamic at 20 h,[3],200 µM
same,CC50,CHO,1900 nM
same,IC50,[19],> 30000 nM
same,selectivity ratio,[17],160
same,IC50,Hemozoin,15000 nM
Fc1cc(F)cc(-c2cc3c(N4CCC(N5CCOCC5)CC4)nccc3[nH]2)c1,pKa,[15],8.2
CN1CCN(c2nccc3nc(-c4ccc(F)c(F)c4)[nH]c23)CC1,Tmax,[20],0.7 h
same,IC50,Plasmodium falciparum [1],240 nM
same,IC50,Plasmodium falciparum [2],500 nM
same,solubility thermodynamic at 20 h,[3],130 µM
same,Cmax,[4],1000 nM
same,Cmax,[21],1100 nM
same,half-life,[7],5.9 h
same,half-life,[22],5.4 h
same,clearance,[9],27.3 mL/min/kg
same,Vd,[10],9 L/kg
same,AUCt,[11],3.58 µM·h
same,AUCt,[23],3.25 µM·h
same,bioavailability,[24],36%
same,Ratio,[25],0.1
CN1CCN(CC2CCN(c3nncc4[nH]c(-c5cc(F)cc(F)c5)nc34)CC2)CC1,IC50,Plasmodium falciparum [1],580 nM
same,IC50,Plasmodium falciparum [2],2900 nM
same,solubility thermodynamic at 20 h,[3],190 µM
same,IC50,Hemozoin,25000 nM
